From ChEMBL document CHEMBL3822380, “Simple avarone mimetics as selective agents against multidrug resistant cancer cells” (Eur J Med Chem, 2016)
Values after ≈ are worked out from the molar mass of the structure shown. Active and inactive are the calls of the source.

How the values were obtained:
[1] = tested on: NCI-H460; assay: Induction of apoptosis in human NCI-H460 cells assessed as early apoptotic cells at 25 uM after 72 hrs by annexin-V/propidium iodide staining-based flow cytometric analysis (reference value: 0.3%); assay type: functional
[2] = tested on: Saccharomyces cerevisiae; assay: Antifungal activity against Saccharomyces cerevisiae ATCC 9763 by broth microdilution method; assay type: functional
Summary of the method: (§1)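 Broth microdilution per NCCLS. Compounds dissolved in DMSO as 10 mg/mL stock, diluted in Mueller Hinton broth (bacteria) or Sabouraud dextrose broth (fungi). Amikacin served as the positive control for bacteria and nystatin for fungi.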

[3] = tested on: Escherichia coli; assay: Antibacterial activity against Escherichia coli ATCC 25922 by broth microdilution method; assay type: functional; summary of the method: as §1
[4] = tested on: Pseudomonas aeruginosa; assay: Antibacterial activity against Pseudomonas aeruginosa ATCC 9027 by broth microdilution method; assay type: functional; summary of the method: as §1
[5] = tested on: Staphylococcus aureus; assay: Antibacterial activity against Staphylococcus aureus ATCC 6538 by broth microdilution method; assay type: functional; summary of the method: as §1
[6] = tested on: HaCaT; assay: Induction of superoxide anion generation in human HaCaT cells at 25 uM after 72 hrs by DHE staining-based flow cytometric analysis relative to control; assay type: cell-based
Summary of the method: (§2)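 Seeded as for cell death (50,000 or 100,000 cells/well), treated 72 h at 25 µM, with CDDP 5 µM as control. Adherent cells trypsinized and loaded with 1 µM DHE for 30 min at 37 °C in the dark, then washed twice in PBS. Flow cytometry at ex 488/em 585 nm (FL2-H). Mean fluorescence intensity corrected for autofluorescence and compared with untreated control.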

[7] = Selectivity ratio of IC30/IC50 for human HaCaT cells to IC30/IC50 for human NCI-H460 cells; assay type: ADME, cell-based; settings: HaCaT cells versus NCI-H460 cells
Summary of the method: (§3)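 Fold threshold of 1.5 used to call selectivity to cancer cells, resistance, or selectivity to MDR cells.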

[8] = tested on: HaCaT; assay: Induction of apoptosis in human HaCaT cells assessed as late apoptotic/necrotic cells at 25 uM after 72 hrs by annexin-V/propidium iodide staining-based flow cytometric analysis (reference value: 0.2%); assay type: cell-based
[9] = tested on: NCI-H460; assay: Induction of apoptosis in multidrug resistant human NCI-H460 cells assessed as dead cells at 25 uM after 72 hrs by annexin-V/propidium iodide staining-based flow cytometric analysis (reference value: 1.5%); assay type: functional
[10] = tested on: Aspergillus brasiliensis; assay: Antifungal activity against Aspergillus brasiliensis ATCC 16404 by broth microdilution method; assay type: functional; summary of the method: as §1
[11] = Selectivity ratio of IC30/IC50 for human HaCaT cells to IC30/IC50 for multidrug resistant human NCI-H460 cells; assay type: ADME, cell-based; settings: HaCaT cells versus multidrug resistant NCI-H460 cells; summary of the method: as §3
[12] = tested on: NCI-H460; assay: Induction of apoptosis in human NCI-H460 cells assessed as dead cells at 25 uM after 72 hrs by annexin-V/propidium iodide staining-based flow cytometric analysis (reference value: 1.2%); assay type: functional
[13] = tested on: NCI-H460; assay: Induction of apoptosis in human NCI-H460 cells assessed as late apoptotic/necrotic cells at 25 uM after 72 hrs by annexin-V/propidium iodide staining-based flow cytometric analysis (reference value: 0.2%); assay type: functional
[14] = tested on: Salmonella enteritidis; assay: Antibacterial activity against Salmonella enterica subsp. enterica serovar Enteritidis ATCC 13076 by broth microdilution method; assay type: functional; summary of the method: as §1
[15] = tested on: NCI-H460; assay: Cytotoxicity against human NCI-H460 cells after 72 hrs by MTT assay; assay type: functional, cell-based; settings: NCI-H460, 72 h
Summary of the method: (§4)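 Seeding in 96-well plates at 1000 (NCI-H460), 2000 (NCI-H460/R) or 4000 (HaCaT) cells/well, treated after 24 h for 72 h. MTT at 0.4 mg/mL final, 4 h at 37 °C. Formazan dissolved in DMSO, absorbance read at 540 nm. Inhibition % = (1 − A treated/A untreated)×100. IC30 and IC50 obtained by linear regression.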

[16] = tested on: NCI-H460; assay: Cytotoxicity against multidrug resistant human NCI-H460 cells after 72 hrs by MTT assay; assay type: functional, cell-based; settings: NCI-H460, 72 h; summary of the method: as §4
[17] = tested on: Micrococcus luteus; assay: Antibacterial activity against Micrococcus luteus ATCC 10240 by broth microdilution method; assay type: functional; summary of the method: as §1
[18] = tested on: HaCaT; assay: Induction of mitochondrial membrane potential depolarization in human HaCaT cells at 25 uM after 15 mins by JC1-staining-based flow cytometric analysis; assay type: cell-based; settings: 0.25 h
Summary of the method: (§5)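 Cells treated with 25 µM compound, with CDDP 5 µM as control. Stained with JC-1 for 15 min at 37 °C in a CO2 incubator, washed twice in assay buffer and resuspended in PBS. Flow cytometry read red aggregate (FL2-H) versus green monomer (FL1-H) fluorescence. Live cells were also imaged by fluorescence microscopy.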

[19] = tested on: Clostridium sporogenes; assay: Antibacterial activity against Clostridium sporogenes ATCC 19404 by broth microdilution method; assay type: functional; summary of the method: as §1
[20] = tested on: NCI-H460; assay: Induction of superoxide anion generation in human NCI-H460 cells at 25 uM after 72 hrs by DHE staining-based flow cytometric analysis relative to control; assay type: functional, cell-based; summary of the method: as §2
[21] = tested on: Bacillus spizizenii; assay: Antibacterial activity against Bacillus subtilis ATCC 6633 by broth microdilution method; assay type: functional; summary of the method: as §1
[22] = tested on: HaCaT; assay: Cytotoxicity against human HaCaT cells after 72 hrs by MTT assay; assay type: cell-based; settings: for IC50: Homo sapiens, HaCaT; for IC30: human, hacat; summary of the method: as §4
[23] = tested on: NCI-H460; assay: Induction of mitochondrial membrane potential depolarization in multidrug resistant human NCI-H460 cells at 25 uM after 15 mins by JC1-staining-based flow cytometric analysis; assay type: functional, cell-based; summary of the method: as §5
[24] = tested on: NCI-H460; assay: Induction of superoxide anion generation in multidrug resistant human NCI-H460 cells at 25 uM after 72 hrs by DHE staining-based flow cytometric analysis relative to control; assay type: functional, cell-based; summary of the method: as §2
[25] = tested on: Candida albicans; assay: Antifungal activity against Candida albicans ATCC 10231 by broth microdilution method; assay type: functional; summary of the method: as §1
[26] = tested on: Proteus hauseri; assay: Antibacterial activity against Proteus hauseri ATCC 13315 by broth microdilution method; assay type: functional; summary of the method: as §1
[27] = Induction of apoptosis in human HaCaT cells assessed as live cells at 25 uM after 72 hrs by annexin-V/propidium iodide staining-based flow cytometric analysis (reference value: 96.8%); assay type: cell-based; settings: read-out: Activity
[28] = tested on: NCI-H460; assay: Induction of apoptosis in multidrug resistant human NCI-H460 cells assessed as early apoptotic cells at 25 uM after 72 hrs by annexin-V/propidium iodide staining-based flow cytometric analysis (reference value: 1.1%); assay type: functional
[29] = tested on: Micrococcus luteus; assay: Antibacterial activity against Micrococcus luteus ATCC 4698 by broth microdilution method; assay type: functional; settings: NCTC 2665; summary of the method: as §1
[30] = tested on: NCI-H460; assay: Selectivity ratio of IC30/IC50 for human NCI-H460 cells to IC30/IC50 for multidrug resistant human NCI-H460 cells; assay type: functional; summary of the method: as §3
[31] = tested on: NCI-H460; assay: Induction of apoptosis in multidrug resistant human NCI-H460 cells assessed as late apoptotic/necrotic cells at 25 uM after 72 hrs by annexin-V/propidium iodide staining-based flow cytometric analysis (reference value: 1%); assay type: functional
[32] = tested on: HaCaT; assay: Induction of apoptosis in human HaCaT cells assessed as early apoptotic cells at 25 uM after 72 hrs by annexin-V/propidium iodide staining-based flow cytometric analysis (reference value: 0.2%); assay type: cell-based
[33] = tested on: NCI-H460; assay: Induction of apoptosis in multidrug resistant human NCI-H460 cells assessed as live cells at 25 uM after 72 hrs by annexin-V/propidium iodide staining-based flow cytometric analysis (reference value: 96.4%); assay type: functional
[34] = tested on: NCI-H460; assay: Induction of mitochondrial membrane potential depolarization in human NCI-H460 cells at 25 uM after 15 mins by JC1-staining-based flow cytometric analysis; assay type: functional, cell-based; summary of the method: as §5
[35] = tested on: NCI-H460; assay: Induction of apoptosis in human NCI-H460 cells assessed as live cells at 25 uM after 72 hrs by annexin-V/propidium iodide staining-based flow cytometric analysis (reference value: 98.3%); assay type: functional
[36] = tested on: HaCaT; assay: Induction of apoptosis in human HaCaT cells assessed as dead cells at 25 uM after 72 hrs by annexin-V/propidium iodide staining-based flow cytometric analysis (reference value: 2.8%); assay type: cell-based
[37] = tested on: Kocuria rhizophila; assay: Antibacterial activity against Kocuria rhizophila ATCC 9341 by broth microdilution method; assay type: functional; settings: DC2201; summary of the method: as §1
[38] = tested on: NCI-H460; assay: Resistance index, ratio of IC30/IC50 for multidrug resistant human NCI-H460 cells to IC30/IC50 for human NCI-H460 cells; assay type: functional; summary of the method: as §3

Row | Structure (SMILES) | MIC [2] | MIC [3] | MIC [4] | MIC [5] | selectivity ratio [7] | MIC [10] | selectivity ratio [11] | MIC [14] | IC30 [15] | IC50 [15] | IC30 [16] | IC50 [16] | MIC [17] | MIC [19] | MIC [21] | IC50 [22] | IC30 [22] | MIC [25] | MIC [26] | MIC [29] | further results
1 | CC(C)(C)C1=CC(=O)C=C(NCCc2ccccc2)C1=O | 34 µM (≈ 9.63 µg/mL) | 9 µM (≈ 2.55 µg/mL) | 4420 µM (≈ 1250 µg/mL) | 9 µM (≈ 2.55 µg/mL) | ≤ 1.5 | 1110 µM (≈ 313 µg/mL) | ≤ 1.5 | 4420 µM (≈ 1250 µg/mL) | 7 µM | 14 µM | 3 µM | 6 µM | 34 µM (≈ 9.63 µg/mL) | 4420 µM (≈ 1250 µg/mL) | 4420 µM (≈ 1250 µg/mL) | 23 µM | 19 µM | 34 µM (≈ 9.63 µg/mL) | 17700 µM (≈ 5010 µg/mL) | 2210 µM (≈ 626 µg/mL) | Activity [1]: 2.4%; Activity [6]: Non-toxic; Activity [8]: 6.9%; Activity [9]: 40.3%; Activity [12]: 22%; Activity [13]: 9.5%; Activity [18]: Non-toxic; Activity [20]: inactive; Activity [23]: Active; Activity [24]: Active; viability at 72 h, 25 µM [27]: 74.8%; Activity [28]: 2%; selectivity ratio [30]: <=1.5; Activity [31]: 11.8%; Activity [32]: 4.1%; Activity [33]: 45.9%; Activity [34]: Active; Activity [35]: 66.1%; Activity [36]: 14.2%; MIC [37]: 17700 µM (≈ 5010 µg/mL)
2 | CCCCNC1=CC(=O)C(C(C)(C)C)=CC1=O | 154 µM (≈ 36.2 µg/mL) | 19 µM (≈ 4.47 µg/mL) | 620 µM (≈ 146 µg/mL) | 38 µM (≈ 8.94 µg/mL) | ≤ 1.5 | 2460 µM (≈ 580 µg/mL) | ≤ 1.5 | 620 µM (≈ 146 µg/mL) | 5 µM | 36 µM | 19 µM | 72 µM | 38 µM (≈ 8.94 µg/mL) | 1240 µM (≈ 291 µg/mL) | 1240 µM (≈ 291 µg/mL) | > 100 µM | 50 µM | 77 µM (≈ 18.1 µg/mL) | 1240 µM (≈ 291 µg/mL) | 2470 µM (≈ 581 µg/mL) | Ratio [38]: <=1.5; MIC [37]: 2470 µM (≈ 581 µg/mL)
